ChEMBL document CHEMBL5104224, “Alkyltriphenylphosphonium turns naphthoquinoneimidazoles into potent membrane depolarizers against mycobacteria” (RSC Med Chem, 2022)
Calls of active or inactive are those of the source. No cut-off for these calls is given here.

Columns and labels:
[1] = test system: Mycobacterium tuberculosis variant bovis; assay: Inhibition of ATP synthesis in Mycobacterium bovis BCG ATCC 35734 assessed as reduction in ATP level at 4 x MIC90 incubated for 15 mins by BacTiter-Glo microbial luminescence assay; type: functional
Summary of the method: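 Mid-log BCG diluted to OD600 0.1 in complete 7H9 and treated at 4× MIC90. At each time point, culture mixed 1:1 with BacTiter-Glo reagent for 15 min at room temperature in the dark and luminescence read. Background (media + reagent) subtracted. ATP quantified from a calibration curve of 0.1–100 nM ATP in 7H9. Rifampicin negative control.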

Cell membrane [2] = assay: Induction of cell membrane depolarization in Mycobacterium bovis BCG ATCC 35734 assessed as loss in mitochondrial membrane potential at 4 x MIC90 incubated for 24 hrs by DiOC2(3) dye based fluorescence assay; type: subcellular; conditions: Mycobacterium tuberculosis variant bovis
Summary of the method: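 Aliquots taken at selected times and stained with DiOC2(3) (BacLight membrane potential kit). Depolarization read as a fall in red/green fluorescence ratio. CCCP 5 μM positive control, rifampicin 0.08 μM negative control.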

Cell membrane [3] = assay: Induction of cell envelope stress in Mycobacterium bovis BCG ATCC 35734 expressing piniBAC RFP at 4 x MIC90 after 24 hrs by fluorescence analysis; type: subcellular; conditions: Mycobacterium tuberculosis variant bovis
Summary of the method: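 Recombinant M. bovis BCG-piniBAC-RFP at OD600 0.2, incubated with compound for 24 h. Red fluorescence (Ex 587/Em 630 nm) normalized to OD600 to reflect promoter induction. INH (0.1–50 μM) positive control.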

| SMILES | inhibition [1] | Activity (Cell membrane [2]) | Activity (Cell membrane [3]) |
| --- | --- | --- | --- |
| Cc1nc2c(n1CCCCCCCCC[P+](c1ccccc1)(c1ccccc1)c1ccccc1)C(=O)c1ccccc1C2=O | Active | Active | – |
| Cc1nc2c(n1CCCCCCCCCCC[P+](c1ccccc1)(c1ccccc1)c1ccccc1)C(=O)c1ccccc1C2=O | Active | Active | – |
| CCCCCCC[P+](c1ccccc1)(c1ccccc1)c1ccccc1 | Active | Active | – |
| CCCCCCCCCCC[P+](c1ccccc1)(c1ccccc1)c1ccccc1 | Active | Active | – |
| NNC(=O)c1ccncc1 | – | – | Active |
